# Assay results reported in ChEMBL document CHEMBL1127450, “Synthesis and antiviral activity evaluation of some aminoadamantane derivatives” (1994).
# How the values were obtained:
# Assay type in all cases: functional
# Vero [1] = assay: Tested for minimum inhibitory concentration required to reduce virus-induced cytopathicity by 50% on vero cell line infected with coxsackie B4 virus; details: Chlorocebus sabaeus
# In short: (§1)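 HeLa (human epithelial), MDCK (Madin-Darby canine kidney) or Vero (African green monkey kidney) cells were infected with the stated virus. The value is the concentration that reduces virus-induced cytopathicity by 50%. Values are averages of at least two separate experiments.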
# CCRF-CEM [2] = assay: Tested for minimum inhibitory concentration required to reduce virus-induced cytopathicity by 50% on CEM cell line infected with HIV-2 virus; details: Homo sapiens
# HEF [3] = assay: Tested for minimum inhibitory concentration required to reduce virus-induced cytopathicity by 50% on HEF cell line infected with thymidine kinase-deficient herpes simplex virus type 1 (TK-HSV-1); details: Homo sapiens
# In short: (§2)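 Human embryonic skin-muscle fibroblasts (HEF) were infected with the stated virus. The value is the concentration that reduces virus-induced cytopathicity by 50%. Values are averages of at least two separate experiments.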
# HeLa [4] = assay: Tested for minimum inhibitory concentration required to reduce virus-induced cytopathicity by 50% on HeLa cell line infected with RSV virus; details: Homo sapiens; in short: as §1
# CCRF-CEM [5] = assay: Tested for minimum inhibitory concentration required to reduce virus-induced cytopathicity by 50% was evaluated on CEM cell line infected with HIV-1 virus; details: Homo sapiens
# MDCK [6] = assay: Tested for minimum inhibitory concentration required to cause a microscopically detectable alteration of normal cell morphology by 50% on MDCK cell line; details: Canis lupus familiaris
# In short: (§3)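 HeLa (human epithelial), MDCK (Madin-Darby canine kidney) or Vero (African green monkey kidney) cells were scored by microscopy. The value is the minimum concentration that causes a detectable alteration of normal cell morphology. Values are averages of at least two separate experiments.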
# Vero [7] = assay: Tested for minimum inhibitory concentration required to reduce virus-induced cytopathicity by 50% on vero cell line infected with sindbis virus; details: Chlorocebus sabaeus; in short: as §1
# Vero [8] = assay: Tested for minimum inhibitory concentration required to cause a microscopically detectable alteration of normal cell morphology by 50% on vero cell line; details: Chlorocebus sabaeus; in short: as §3
# HeLa [9] = assay: Tested for minimum inhibitory concentration required to cause a microscopically detectable alteration of normal cell morphology by 50% on HeLa cell line; details: Homo sapiens; in short: as §3
# HEF [10] = assay: Tested for minimum inhibitory concentration required to cause a microscopically detectable alteration of normal cell morphology by 50% on HEF cell line; details: Homo sapiens
# In short: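 Human embryonic skin-muscle fibroblasts (HEF) were used. The value is the minimum concentration that causes a microscopically detectable alteration of normal cell morphology. Values are averages of at least two separate experiments.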
# Vero [11] = assay: Tested for minimum inhibitory concentration required to reduce virus-induced cytopathicity by 50% on vero cell line infected with parainfluenza 3 virus; details: Chlorocebus sabaeus; in short: as §1
# MDCK [12] = assay: Tested for minimum inhibitory concentration required to reduce virus-induced cytopathicity by 50% on MDCK cell line infected with influenza B virus; details: Canis lupus familiaris; in short: as §1
# Vero [13] = assay: Tested for minimum inhibitory concentration required to reduce virus-induced cytopathicity by 50% on vero cell line infected with Reo 1 virus; details: Chlorocebus sabaeus; in short: as §1
# HEF [14] = assay: Tested for minimum inhibitory concentration required to reduce virus-induced cytopathicity by 50% on HEF cell line infected with vaccinia virus; details: Homo sapiens; in short: as §2
# HEF [15] = assay: Tested for minimum inhibitory concentration required to reduce virus-induced cytopathicity by 50% on HEF cell line infected with HSV-2 virus; details: Homo sapiens; in short: as §2
# HeLa [16] = assay: Tested for minimum inhibitory concentration required to reduce virus-induced cytopathicity by 50% on HeLa cell line infected with polio 1 virus; details: Homo sapiens; in short: as §1
# Vero [17] = assay: Tested for minimum inhibitory concentration required to reduce virus-induced cytopathicity by 50% on vero cell line infected with semliki forest virus; details: Chlorocebus sabaeus; in short: as §1
# HEF [18] = assay: Tested for minimum inhibitory concentration required to reduce virus-induced cytopathicity by 50% on HEF cell line infected with HSV-1 virus; details: Homo sapiens; in short: as §2
# HEF [19] = assay: Tested for minimum inhibitory concentration required to reduce […] by 50% on HEF cell line; details: Homo sapiens
# In short: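 Human embryonic lung fibroblasts (HEF) were used for cell proliferation. The value is the concentration that reduces cell proliferation by 50%. Values are averages of at least two separate experiments.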
# HEF [20] = assay: Tested for minimum inhibitory concentration required to reduce virus-induced cytopathicity by 50% on HEF cell line infected with vesicular stomatitis virus; details: Homo sapiens; in short: as §2
# CCRF-CEM [21] = assay: Tested for minimum inhibitory concentration required to reduce virus-induced cell viability by 50% on CEM cell line; details: Homo sapiens
# MDCK [22] = assay: Tested for minimum inhibitory concentration required to reduce virus-induced cytopathicity by 50% on MDCK cell line infected with influenza A virus; details: Canis lupus familiaris; in short: as §1
# Vero [23] = assay: Tested for minimum inhibitory concentration required to cause a microscopically detectable alteration of normal cell morphology by 50% on Vero cell line; details: Chlorocebus sabaeus; in short: as §3
# HeLa [24] = assay: tested for minimum inhibitory concentration required to cause a microscopically detectable alteration of normal cell morphology by 50% on HeLa cell line; details: Homo sapiens; in short: as §3
# Vero [25] = assay: Tested for minimum inhibitory concentration required to reduce virus-induced cytopathicity by 50% on vero cell line infected with semliki forest; details: Chlorocebus sabaeus; in short: as §1
SMILES,MIC50 (Vero [1]),MIC50 (CCRF-CEM [2]),MIC50 (HEF [3]),MIC50 (HeLa [4]),MIC50 (CCRF-CEM [5]),MIC50 (MDCK [6]),MIC50 (Vero [7]),MIC50 (HeLa [9]),MIC50 (HEF [10]),MIC50 (Vero [11]),MIC50 (MDCK [12]),MIC50 (Vero [13]),MIC50 (HEF [14]),MIC50 (HEF [15]),MIC50 (HeLa [16]),MIC50 (Vero [17]),MIC50 (HEF [18]),MIC50 (HEF [19]),MIC50 (HEF [20]),MIC50 (MDCK [22]),also measured
C1CNC2(C1)C1CC3CC(C1)CC2C3 (stereo unspecified),> 200 µg/mL,> 40 µg/mL,> 200 µg/mL,> 200 µg/mL,> 40 µg/mL,> 200 µg/mL,> 200 µg/mL,> 200 µg/mL,≥ 400 µg/mL,> 200 µg/mL,> 200 µg/mL,> 200 µg/mL,> 200 µg/mL,> 200 µg/mL,> 200 µg/mL,> 200 µg/mL,200 µg/mL,> 50 µg/mL,> 200 µg/mL,> 30 µg/mL,MIC50 (Vero [8]): ≥ 400 µg/mL; MIC50 (CCRF-CEM [21]): 100 µg/mL
NC1CC12C1CC3CC(C1)CC2C3 (stereo unspecified),> 40 µg/mL,> 8 µg/mL,> 20 µg/mL,30 µg/mL,> 8 µg/mL,100 µg/mL,> 40 µg/mL,40 µg/mL,40 µg/mL,> 40 µg/mL,> 100 µg/mL,> 40 µg/mL,> 20 µg/mL,> 20 µg/mL,> 20 µg/mL,> 40 µg/mL,> 20 µg/mL,80 µg/mL,> 20 µg/mL,30 µg/mL,MIC50 (CCRF-CEM [21]): 32 µg/mL; MIC50 (Vero [23]): 100 µg/mL
CN(C)C1CC12C1CC3CC(C1)CC2C3 (stereo unspecified),> 400 µg/mL,> 200 µg/mL,> 200 µg/mL,> 200 µg/mL,> 200 µg/mL,100 µg/mL,> 400 µg/mL,≥ 400 µg/mL,≥ 400 µg/mL,100 µg/mL,> 100 µg/mL,400 µg/mL,> 200 µg/mL,> 200 µg/mL,> 400 µg/mL,> 400 µg/mL,> 200 µg/mL,> 200 µg/mL,> 200 µg/mL,6 µg/mL,MIC50 (Vero [8]): > 400 µg/mL; MIC50 (CCRF-CEM [21]): > 200 µg/mL
CNCC1CC12C1CC3CC(C1)CC2C3 (stereo unspecified),> 20 µg/mL,> 8 µg/mL,> 20 µg/mL,30 µg/mL,> 8 µg/mL,20 µg/mL,> 20 µg/mL,40 µg/mL,40 µg/mL,> 20 µg/mL,> 20 µg/mL,> 20 µg/mL,> 20 µg/mL,> 20 µg/mL,> 20 µg/mL,> 20 µg/mL,> 20 µg/mL,50 µg/mL,> 20 µg/mL,> 20 µg/mL,MIC50 (Vero [8]): 40 µg/mL; MIC50 (CCRF-CEM [21]): 4 µg/mL
CN(C)CC1CC12C1CC3CC(C1)CC2C3 (stereo unspecified),> 70 µg/mL,> 40 µg/mL,> 20 µg/mL,40 µg/mL,> 40 µg/mL,70 µg/mL,> 70 µg/mL,100 µg/mL,40 µg/mL,> 70 µg/mL,> 100 µg/mL,> 70 µg/mL,> 20 µg/mL,> 20 µg/mL,> 70 µg/mL,> 70 µg/mL,> 20 µg/mL,95 µg/mL,> 20 µg/mL,> 40 µg/mL,MIC50 (Vero [8]): 100 µg/mL; MIC50 (CCRF-CEM [21]): 23 µg/mL
CCN1CCCC12C1CC3CC(C1)CC2C3 (stereo unspecified),> 400 µg/mL,> 200 µg/mL,≥ 400 µg/mL,> 200 µg/mL,> 200 µg/mL,> 200 µg/mL,> 400 µg/mL,–,> 400 µg/mL,> 400 µg/mL,> 200 µg/mL,> 400 µg/mL,> 400 µg/mL,> 400 µg/mL,> 400 µg/mL,> 400 µg/mL,> 400 µg/mL,> 200 µg/mL,≥ 400 µg/mL,2.4 µg/mL,MIC50 (HeLa [24]): > 400 µg/mL; MIC50 (Vero [8]): > 400 µg/mL; MIC50 (CCRF-CEM [21]): > 200 µg/mL
NCC1CC12C1CC3CC(C1)CC2C3 (stereo unspecified),> 20 µg/mL,> 8 µg/mL,> 20 µg/mL,≥ 15 µg/mL,> 8 µg/mL,20 µg/mL,> 20 µg/mL,20 µg/mL,40 µg/mL,> 20 µg/mL,> 20 µg/mL,> 20 µg/mL,> 20 µg/mL,> 20 µg/mL,> 10 µg/mL,–,> 20 µg/mL,28 µg/mL,> 20 µg/mL,0.8 µg/mL,MIC50 (Vero [8]): 40 µg/mL; MIC50 (Vero [25]): > 20 µg/mL; MIC50 (CCRF-CEM [21]): 14 µg/mL
CN1CCCC12C1CC3CC(C1)CC2C3 (stereo unspecified),> 400 µg/mL,> 200 µg/mL,≥ 400 µg/mL,> 200 µg/mL,> 200 µg/mL,> 200 µg/mL,> 400 µg/mL,> 400 µg/mL,> 400 µg/mL,> 400 µg/mL,> 200 µg/mL,> 400 µg/mL,> 400 µg/mL,> 400 µg/mL,> 400 µg/mL,> 400 µg/mL,≥ 400 µg/mL,> 50 µg/mL,≥ 400 µg/mL,0.56 µg/mL,MIC50 (Vero [8]): > 400 µg/mL; MIC50 (CCRF-CEM [21]): > 200 µg/mL
CNC1CC12C1CC3CC(C1)CC2C3 (stereo unspecified),> 70 µg/mL,> 8 µg/mL,> 40 µg/mL,> 150 µg/mL,> 8 µg/mL,100 µg/mL,> 70 µg/mL,200 µg/mL,100 µg/mL,> 70 µg/mL,> 100 µg/mL,> 70 µg/mL,> 70 µg/mL,> 70 µg/mL,> 100 µg/mL,> 70 µg/mL,> 70 µg/mL,90 µg/mL,> 40 µg/mL,1.2 µg/mL,MIC50 (CCRF-CEM [21]): 75 µg/mL; MIC50 (Vero [23]): 100 µg/mL
NC12CC3CC(CC(C3)C1)C2 [AMANTADINE],–,–,–,> 100 µg/mL,–,> 100 µg/mL,–,100 µg/mL,–,–,> 200 µg/mL,–,–,–,–,–,–,–,–,100 µg/mL,–
NC(=O)c1ncn([C@@H]2O[C@H](CO)[C@@H](O)[C@H]2O)n1 [RIBAVIRIN],300 µg/mL,–,≥ 200 µg/mL,2.8 µg/mL,–,> 200 µg/mL,70 µg/mL,> 200 µg/mL,> 400 µg/mL,70 µg/mL,4 µg/mL,20 µg/mL,70 µg/mL,> 400 µg/mL,70 µg/mL,20 µg/mL,200 µg/mL,–,20 µg/mL,1.2 µg/mL,MIC50 (Vero [8]): > 400 µg/mL
